Screens from PubChem BioAssay.
A selection: hits, their analogues and other compounds. The true share with any hit is near 1.9%.
STEP block – inhibitors of human striatal-enriched phosphatase STEP | inhibition, % at 20 µM | AID 588621 | P54829 | 360,000 compounds, 0.25% hits | recombinant STEP, OMFP fluorogenic substrate, fluorescence;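 active = inhibition at 20 µM, scaled per plate between control wells, above about 37%, limit read from the data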;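 also: 0% = DMSO with enzyme and substrate and 100% = substrate only without enzyme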
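Test system: STEP tyrosine phosphatase / Reagent: OMFP at 25 µM / Doses: 20 µM, 1% DMSO / Read-out: percent inhibition scaled to no-enzyme and uninhibited-enzyme controls, plate-pattern corrected / Detection: FITC-channel fluorescence of OMFP product / Medium: Bis-Tris buffer pH 6.0, 2.5 mM DTT, 0.005% Tween 20 / Schedule: 20 min at room temperature, dark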
SUMO1-SIM PPI – alters human SUMO1 binding to SIM partners; inhibition, % at 20 µM; 360,000 compounds, 0.33% hits; P63165; SUMO1 binding to a labelled peptide, TR-FRET, 1 h; in the data active = inhibition above about 37%
Target sequence (P63165 whole entry, looked up): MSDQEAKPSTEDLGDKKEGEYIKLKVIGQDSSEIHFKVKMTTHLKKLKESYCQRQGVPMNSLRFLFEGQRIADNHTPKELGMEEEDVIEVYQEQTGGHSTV
LMPTP block – blocks human LMPTP phosphatase; recombinant LMPTP-A, OMFP fluorogenic substrate, fluorescence intensity; inhibition, % at 20 µM; 360,000 compounds, 0.22% hits; AID 651560;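 active = compounds that cut the enzyme signal by at least half of the control window in the single-dose screen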;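 also: plate controls were DMSO wells with enzyme plus substrate for no effect and substrate without enzyme for full effect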
Target sequence (P24666 whole entry, looked up): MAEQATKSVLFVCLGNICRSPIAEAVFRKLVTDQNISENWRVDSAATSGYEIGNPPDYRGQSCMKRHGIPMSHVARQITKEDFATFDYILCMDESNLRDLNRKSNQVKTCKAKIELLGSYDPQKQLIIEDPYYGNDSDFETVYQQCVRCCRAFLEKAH
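Test system – LMPTP-A phosphatase enzyme · Quantity – 0.625 nM LMPTP-A final · Reagent – OMFP substrate, 400 µM final · Dosing – one test concentration per compound, 20 µM, with 3% DMSO overall · Timing – 50 min enzyme reaction at room temperature, protected from light · Detection – fluorescence intensity · Controls – substrate-only low control, DMSO enzyme-plus-substrate high control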
DNMT1 inh – DNMT1 (human) enzyme inhibition; inhibition (reported as % activation of signal), % at 10 µM; AID 588458; 360,000 compounds, 0.83% hits; DNMT1 molecular beacon, Hinp1I cleavage, fluorescence; P26358; in the data active = inhibition above about 50%
Scp-1 inhibitor – inhibitors of human Scp-1 phosphatase | AID 493091 | Recombinant Scp1, phosphopeptide, malachite green phosphate absorbance | Q9GZU7 | inhibition, % at 20 µM | 340,000 compounds, 0.88% hits;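 active = inhibition above about 50% at 20 µM, limit read from the data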;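 also: plate controls were DMSO wells with enzyme for no effect and wells lacking enzyme for full effect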
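assay system = SCP-1 phosphatase catalytic domain, residues 76-261 | buffer or medium = 50 mM Tris acetate pH 5.5, 0.005% Tween-20, 10 mM MgCl2 | incubation = enzyme reaction 45 min at room temperature, colour 5 min, stabilisation 30 min | signal = Phosphate-binding colour reagent, absorbance read at 630 nm | measure = % inhibition at 20 µM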
UBC9 SUMO inh – inhibitors of human SUMOylation (UBC9); inhibition, % at 35 µM; HTRF SUMOylation assay, SAE1/SAE2 + UBC9, in vitro; P63279; 290,000 compounds, 0.36% hits; AID 2006; in the data active = inhibition above about 50%, passing the limit was not always enough
Target sequence (P63279 whole entry, looked up): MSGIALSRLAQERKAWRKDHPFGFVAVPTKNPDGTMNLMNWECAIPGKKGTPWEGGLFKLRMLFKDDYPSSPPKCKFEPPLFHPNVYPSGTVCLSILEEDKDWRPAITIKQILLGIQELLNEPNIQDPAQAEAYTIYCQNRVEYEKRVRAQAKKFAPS
Scp1 confirm – Scp-1 (human) inhibition, single-dose confirmed; inhibition, % at 20 µM; recombinant SCP-1 catalytic domain, phosphate release, malachite green absorbance; 2,500 compounds, 61% hits; shares compounds with Scp-1 inhibitor;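 also: plate controls were DMSO with enzyme for no effect and buffer wells lacking enzyme for full effect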
Scp-1 MG ctr – interferes with malachite green readout, flagging false Scp-1 hits; Colorimetric interference counterscreen, malachite green absorbance 630 nm; 2,500 tested, under 10 active; shares compounds with Scp-1 inhibitor; AID 540313; apparent inhibition (interference), % at 20 µM;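 also: compounds added after enzyme reaction finished so only phosphate colour detection is probed; plate controls were DMSO wells with completed Scp-1 reaction for no effect and substrate wells lacking enzyme for full effect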
Scp-1 Tm shift – validation of human Scp-1 inhibitors by thermal shift binding | thermal shift relative to vanadate control, % at 40 µM | shares compounds with Scp-1 inhibitor | 1,500 compounds, 25% hits | Recombinant SCP1, Sypro Orange thermal shift Tm;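 active = substances whose mean melting-temperature shift, as a percentage of the reference inhibitor's shift, reaches about 5.3%, limit read from the data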;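 also: 0% = Tm of DMSO wells and 100% = Tm with sodium orthovanadate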
DNMT1 interf DR – beacon fluorescence artifact, dose response counter-screen; IC50, µM; shares compounds with DNMT1 inh; molecular beacon fluorescence, spectral interference counter-screen; 200 tested, under 10 active; call rule not given here
DNMT1 confirm – DNMT1 inhibition confirmation, single concentration | shares compounds with DNMT1 inh | DNMT1 molecular beacon HinP1I cleavage, fluorescence | inhibition, % at 10 µM | 2,300 compounds, 8% hits;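 active = average inhibition of at least 30% in the single-concentration confirmation test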
DNMT1 interf – beacon fluorescence artifact counter-screen | shares compounds with DNMT1 inh | DNMT1 molecular beacon spectral interference counterscreen, fluorescence 485/520 | activation (fluorescence interference), % at 10 µM | 2,300 compounds, 1% hits;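 active = activation of at least 30% at 10 µM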;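 also: DNMT1 catalytic domain with a HinP1I cleavage step and a FAM/dabcyl DNA beacon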
The depositor's hits bear a star; · = no result shown; ! = not confirmed by another sample.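 The calls were made as follows, unless noted: active = inhibition of at least 30% at 20 µM; inactive = the rest.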

SMILES	STEP block	SUMO1-SIM PPI	LMPTP block	DNMT1 inh	Scp-1 inhibitor	UBC9 SUMO inh	Scp1 confirm	Scp-1 MG ctr	Scp-1 Tm shift	DNMT1 interf DR	DNMT1 confirm	DNMT1 interf
O=c1[nH][nH]c(=O)c2cc([N+](=O)[O-])ccc12	-4	-30	0	-2	50*!	·	-12	-12	·	·	·	·
CSc1ncnc2ncn(C)c12	2	0	-1	-4	-15	·	·	·	·	·	·	·
COc1ccc(CC(O)COS(N)(=O)=O)cc1 (stereo not drawn)	-4	8	-1	9	-2	-14	·	·	·	·	·	·
O=C(O)c1cccc(-n2cccc2/C=C2/NC(=O)N(c3cccc(Cl)c3)C2=O)c1	3	35	5	97*	85*	16	64*	-16	4	·	25	4
Cc1ccc(/C=C/C(=O)NCc2ccccn2)o1	0	-2	1	67*	72*	10	59*	-13	3	·	6	1
CCOC(=O)c1c(NC(=O)C2C3C=CC(C3)C2(C)C(=O)O)sc2c1CCCC2 (stereo not drawn)	10	25	1	26	53*	8	56*	-8	-19	·	·	·
C=C(C)C(=O)Nc1cccc(C2=NOC3(C2)C[C@H](C(N)=O)N(C(=O)c2ccccc2)C3)c1 (stereo partly drawn)	0	36	1	91*	88*	21	65*	1	4	·	14	1
O=C(Nc1ccc2c(c1)OCO2)c1cc(-c2cccc(O)c2)on1	0	5	2	-15	-3	11	·	·	·	·	·	·
N#C/C(=C/c1ccc(OC(=O)c2ccc(Br)s2)cc1)c1nc2ccccc2[nH]1	27	8	32	85*	96*	·	80*	-4	-5	·	3	-6
O=C(Cn1c(=O)n(Cc2ccco2)c(=O)c2c3c(sc21)CCCCC3)c1ccccc1	6	7	7	72*	56*	20	3	-16	·	·	2	2
CCn1cc(C(=O)O)c(=O)c2cnc(N3CCN(C(=S)NC(=O)c4ccc(F)c(F)c4)CC3)nc21	4	19	43	1	19	16	·	·	·	·	·	·
O=c1ccc2cc3c(-c4ccccc4)coc3cc2o1	1	-10	1	-2	-12	11	·	·	·	·	·	·
